Source: article PMC12554292 (Drug Design, Development and Therapy, 2025)
Like-named read-outs stand apart in the source and are kept apart here.

Columns and labels:
Huh-7 cells [1] = assay: Live and dead cell staining; type: cell-based, human; conditions: 5, 10, 20 μM, 24h
Method in brief: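 Huh-7 cells seeded at 3 × 10^3 cells/well and incubated overnight. Treated with test compound at 0, 5, 10 or 20 μM for 24 h, then stained with Calcein-AM and PI for 1 h in the dark and imaged by fluorescence confocal microscopy. 5–6 replicates per group.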

Huh-7 cells [2] = assay: CCK-8 cell viability and IC50 measurement, Huh-7; type: cell-based, human; conditions: read-out: IC50 Huh-7
Method in brief: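 Huh-7 cells (ATCC) in DMEM or RPMI 1640 with 10% FBS, 37°C, 5% CO2; seeded 3 × 10^3 cells/well and left to adhere overnight. […] CCK-8 added for 1 h, A450 read. Viability as % of control; IC50 from inhibition by nonlinear regression. n > 5; mean ± SE.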

Huh-7 cells [3] = assay: DNA damage staining; type: cell-based, human; conditions: 5, 10, 20 μM, 24h
Method in brief: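 Huh-7 cells seeded at 3 × 10^3 cells/well and exposed to test compound at 0, 5, 10 or 20 μM for 24 h. Stained with a DNA damage detection kit (nuclei blue, DNA-damaged cells green), then imaged by fluorescence microscopy. 5–6 replicates per group.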

Female KM mice = assay: Acute oral toxicity test; type: in vivo; conditions: 500 mg/kg, intragastric administration
Method in brief: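 Female Kunming mice (SPF, 8 weeks), acclimated 7 days with free water on a 12 h light/dark cycle; 6 per group. Test compound at 500 mg/kg given intragastrically in 5% DMSO + 40% PEG300 + 1% Tween 80 + 54% saline; controls received an equal volume of vehicle. Body weight and appearance were followed for 14 days. Heart, liver, spleen, lungs and kidneys were then weighed for organ coefficients and examined by H&E histology.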

Huh-7 cells [4] = assay: Autophagy staining assay; type: cell-based, human; conditions: 5, 10, 20 μM, 24 h, MDC probe
Method in brief: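 Huh-7 cells were seeded at 3 × 10^3 cells/well and exposed to 0, 5, 10 or 20 μM test compound for 24 h. Medium was removed, and cells were stained with monodansylcadaverine for 1 h in the dark at 37°C, then imaged by confocal microscopy. Replicates: 5–6 per group.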

Huh-7 cells [5] = assay: RT-PCR gene expression analysis; type: cell-based, human; conditions: 10 μM, 72 h
Method in brief: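 Huh-7 cells in 12-well plates were treated with 10 μM test compound for 72 h. Total RNA was extracted with TRIzol, and gene expression was measured by SYBR Green real-time PCR using specific primer pairs.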

Huh-7 cells [6] = assay: Apoptosis assay; type: cell-based, human; conditions: 5, 10, 20 μM, 72h
Huh-7 cells [7] = assay: Western blot protein expression analysis; type: cell-based, human; conditions: 10 μM, 72 h
Method in brief: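 Huh-7 cells in 12-well plates were treated with 10 μM test compound for 72 h. Whole-cell protein was extracted in RIPA buffer with protease/phosphatase inhibitors and immunoblotted for γH2AX, caspase-3, caspase-9, PARP, cyclin D, cyclin E, LC3 and β-actin. Six replicates per group; mean ± SEM, two-tailed t-test.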

[8] = molecular target: MET receptor tyrosine kinase (RTK); conditions: read-out: IC50 MET receptor tyrosine kinase; cited from earlier work
ABHD6 = conditions: cited from earlier work

O=C(Nc1ccc(Cl)cc1)Nc1cccc(-c2cn(Cc3ccc(Br)cc3)nn2)c1 [Compound 3c, 1-(3-(1-(4-Bromobenzyl)-1H-1,2,3-Triazol-4-Yl)phenyl)-3-(4-Chlorophenyl)urea]
Dead and living cells staining (Huh-7 cells [1]): dead cells were increased significantly in a dose-dependent manner | IC50 (Huh-7 cells [2]; Homo sapiens, Huh-7, 72 h): 10.2 ± 1.32 µM | DNA damage (Huh-7 cells [3]): significantly stimulated DNA damage in a concentration-dependent manner | mortality (Female KM mice; 14-day observation, female KM mice): no mortality | body weight vs vehicle control group (Female KM mice; 14 days, all time points): no statistically significant differences | organ coefficient and histopathological assessments of major organs (Female KM mice; cardiac, hepatic, splenic, pulmonary, renal tissues): no detectable toxicological alterations | autophagosome in tumor cells (Huh-7 cells [4]): increased dramatically | expression of Keap1 (mRNA) (Huh-7 cells [5]): upregulated | expression of oxidative stress genes Nrf2, Gpx4, TNFa (mRNA) (Huh-7 cells [5]): no significant changes | expressions of p53, p21, H2AX, Bcl2, caspase6, caspase7, ATG5 and ATG7 (mRNA) (Huh-7 cells [5]): did not influence | apoptotic cells (Huh-7 cells [6]): dose-dependent increases in apoptotic cells

O=C(Nc1cccc(-c2cn(Cc3ccc(Br)cc3)nn2)c1)Nc1ccccc1Br [Compound 3e, 1-(3-(1-(4-Bromobenzyl)-1H-1,2,3-Triazol-4-Yl)phenyl)-3-(2-Bromophenyl)urea]
H2AX protein expression (Huh-7 cells [7]): significantly increased | Dead and living cells staining (Huh-7 cells [1]): dead cells were increased significantly in a dose-dependent manner | IC50 (Huh-7 cells [2]; Homo sapiens, Huh-7, 72 h): 12.2 ± 1.31 µM | DNA damage (Huh-7 cells [3]): significantly stimulated DNA damage in a concentration-dependent manner | autophagosome in tumor cells (Huh-7 cells [4]): increased dramatically | DNA damaged genes and autophagy genes (mRNA) (Huh-7 cells [5]): not changed | expression of Bcl2 (mRNA) (Huh-7 cells [5]): increased largely | expression of Gpx4 and TNFa (mRNA) (Huh-7 cells [5]): also increased | apoptotic cells (Huh-7 cells [6]): dose-dependent increases in apoptotic cells

O=c1[nH]cc(F)c(=O)[nH]1 [Compound 5-FU, reference compound]
IC50 (Huh-7 cells [2]; 72-hour exposure, CCK-8): 39 ± 0.56 µM

O=C(Nc1ccc(Cl)cc1)Nc1ccc(-c2cn(Cc3ccc(Cl)cc3)nn2)cc1 [Compound 5a, 1-(4-(1-(4-Chlorobenzyl)-1H-1,2,3-Triazol-4-Yl)phenyl)-3-(4-Chlorophenyl)urea]
IC50 (Huh-7 cells [2]; Homo sapiens, Huh-7, 72 h): > 50 µM

O=C(Nc1ccc(Cl)cc1)Nc1ccc(-c2cn(Cc3cccc(Cl)c3)nn2)cc1 [Compound 5b, 1-(4-(1-(3-Chlorobenzyl)-1H-1,2,3-Triazol-4-Yl)phenyl)-3-(4-Chlorophenyl)urea]
IC50 (Huh-7 cells [2]; Homo sapiens, Huh-7, 72 h): > 50 µM

O=C(Nc1ccc(Cl)cc1)Nc1ccc(-c2cn(Cc3ccc(Br)cc3)nn2)cc1 [Compound 5c, 1-(4-(1-(4-Bromobenzyl)-1H-1,2,3-Triazol-4-Yl)phenyl)-3-(4-Chlorophenyl)urea]
IC50 (Huh-7 cells [2]; Homo sapiens, Huh-7, 72 h): > 50 µM

O=C(Nc1ccc(-c2cn(Cc3ccc(Cl)cc3)nn2)cc1)Nc1ccccc1Br [Compound 5d, 1-(2-Bromophenyl)-3-(4-(1-(4-Chlorobenzyl)-1H-1,2,3-Triazol-4-Yl)phenyl)urea]
IC50 (Huh-7 cells [2]; Homo sapiens, Huh-7, 72 h): > 50 µM

O=C(Nc1ccc(-c2cn(Cc3ccc(Br)cc3)nn2)cc1)Nc1ccccc1Br [Compound 5e, 1-(4-(1-(4-Bromobenzyl)-1H-1,2,3-Triazol-4-Yl)phenyl)-3-(2-Bromophenyl)urea]
IC50 (Huh-7 cells [2]; Homo sapiens, Huh-7, 72 h): > 50 µM

O=C(NCc1cn(Cc2ccc(Cl)cc2)nn1)Nc1ccc(Cl)cc1 [Compound 7a, 1-((1-(4-Chlorobenzyl)-1H-1,2,3-Triazol-4-Yl)methyl)-3-(4-Chlorophenyl)urea]
IC50 (Huh-7 cells [2]; Homo sapiens, Huh-7, 72 h): > 50 µM

O=C(NCc1cn(Cc2cccc(Cl)c2)nn1)Nc1ccc(Cl)cc1 [Compound 7b, 1-((1-(3-Chlorobenzyl)-1H-1,2,3-Triazol-4-Yl)methyl)-3-(4-Chlorophenyl)urea]
IC50 (Huh-7 cells [2]; Homo sapiens, Huh-7, 72 h): > 50 µM

O=C(NCc1cn(Cc2ccc(Br)cc2)nn1)Nc1ccc(Cl)cc1 [Compound 7c, 1-((1-(4-Bromobenzyl)-1H-1,2,3-Triazol-4-Yl)methyl)-3-(4-Chlorophenyl)urea]
IC50 (Huh-7 cells [2]; Homo sapiens, Huh-7, 72 h): > 50 µM

O=C(NCc1cn(Cc2ccc(Cl)cc2)nn1)Nc1ccccc1Br [Compound 7d, 1-(2-Bromophenyl)-3-((1-(4-Chlorobenzyl)-1H-1,2,3-Triazol-4-Yl)methyl)urea]
IC50 (Huh-7 cells [2]; Homo sapiens, Huh-7, 72 h): > 50 µM

O=C(NCc1cn(Cc2ccc(Br)cc2)nn1)Nc1ccccc1Br [Compound 7e, 1-((1-(4-Bromobenzyl)-1H-1,2,3-Triazol-4-Yl)methyl)-3-(2-Bromophenyl)urea]
IC50 (Huh-7 cells [2]; Homo sapiens, Huh-7, 72 h): > 50 µM

O=C(NCCN1CCOCC1)Nc1nc2ccc(Sc3nnc4ccc(-c5ccc(F)cc5)nn34)cc2s1 [II]
IC50 [8]: 0.0042 µM

O=C(c1cccc(-c2ccc(-c3cn(C(=O)N4CCCCC4c4ccccc4)nn3)cc2)c1)N1CCCCC1 (stereo not drawn) [KT185]
in vivo selectivity (ABHD6): exceptional in vivo selectivity
